Measurements as given in ChEMBL document CHEMBL1126244, “HIV-1 protease inhibitors based on hydroxyethylene dipeptide isosteres: an investigation into the role of the P1' side chain on structure-activity” (J Med Chem, 1992).
pIC50: −log10 of the molar value. In brackets after ≈: the same amount, converted by molar mass.

Assays:
[1] = molecular target: Human immunodeficiency virus type 1 protease (Human immunodeficiency virus 1, UniProt Q72874); test: Inhibition of HIV-1 protease
[2] = test system: Human immunodeficiency virus 1; test: Ex vivo antiviral activity in H9 T-lymphoid cells infected with HIV-1(IIIB).; type: functional; conditions: read-out: MIC100
Method in brief: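 Human H9 T-lymphoid cells acutely infected with HIV-1 IIIB isolate, MOI 0.01; compound added in DMSO at time of infection, refreshed every 2–3 days when culture sampled and half the medium replaced. Spread read by indirect immunofluorescence (anti-HIV-1 human serum primary antibody) at 14 days; MIC100 = minimum concentration completely preventing spread of infection through the culture, in nM.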

| Compound | pIC50 [1] | MIC [2] [µM] |
| --- | --- | --- |
| CC(C)C[C@H](NC(=O)[C@H](CCCc1ccccc1)C[C@H](O)[C@H](Cc1ccccc1)NC(=O)OC(C)(C)C)C(=O)N[C@@H](Cc1ccccc1)C(N)=O | 9.44 | – |
| Cc1ccc(C[C@H](C[C@H](O)[C@H](Cc2ccccc2)NC(=O)OC(C)(C)C)C(=O)N[C@H]2c3ccccc3C[C@H]2O)cc1 | 9.54 | 0.2 (≈ 0.112 µg/mL) |
| CC(C)(C)OC(=O)N[C@@H](Cc1ccccc1)[C@@H](O)C[C@@H](Cc1ccc(C(F)(F)F)cc1)C(=O)N[C@H]1c2ccccc2C[C@H]1O | 9.59 | – |
| CC(C)C[C@H](NC(=O)[C@H](C)C[C@H](O)[C@H](Cc1ccccc1)NC(=O)OC(C)(C)C)C(=O)N[C@@H](Cc1ccccc1)C(N)=O | 8.22 | – |
| CC(C)C[C@H](NC(=O)[C@H](Cc1cccc2ccccc12)C[C@H](O)[C@H](Cc1ccccc1)NC(=O)OC(C)(C)C)C(=O)N[C@@H](Cc1ccccc1)C(N)=O | 8.92 | – |
| COCCOCOCCc1ccc(C[C@H](C[C@H](O)[C@H](Cc2ccccc2)NC(=O)OC(C)(C)C)C(=O)N[C@H]2c3ccccc3C[C@H]2O)cc1 | 9.89 | 0.1 (≈ 0.0677 µg/mL) |
| CC(C)(C)OC(=O)N[C@@H](Cc1ccccc1)[C@@H](O)C[C@@H](C/C=C/c1ccc(O)cc1)C(=O)N[C@H]1c2ccccc2C[C@H]1O | 9.77 | 0.2 (≈ 0.117 µg/mL) |
| CC(C)(C)OC(=O)N[C@@H](Cc1ccccc1)[C@@H](O)C[C@@H](Cc1ccc(CCCO)cc1)C(=O)N[C@H]1c2ccccc2C[C@H]1O | 10.00 | 0.05 (≈ 0.0301 µg/mL) |
| CC(C)(C)OC(=O)N[C@@H](Cc1ccccc1)[C@@H](O)C[C@@H](C/C=C/c1ccc(OCCN2CCOCC2)cc1)C(=O)N[C@H]1c2ccccc2C[C@H]1O | – | 0.05 (≈ 0.035 µg/mL) |
| CC(C)(C)OC(=O)N[C@@H](Cc1ccccc1)[C@@H](O)C[C@@H](Cc1ccc(F)cc1)C(=O)N[C@H]1c2ccccc2C[C@H]1O | 9.36 | – |
| CN(C)CCCc1ccc(C[C@H](C[C@H](O)[C@H](Cc2ccccc2)NC(=O)OC(C)(C)C)C(=O)N[C@H]2c3ccccc3C[C@H]2O)cc1 | 9.22 | – |
| CC(C)(C)OC(=O)N[C@@H](Cc1ccccc1)[C@@H](O)C[C@@H](Cc1ccc(CCO)cc1)C(=O)N[C@H]1c2ccccc2C[C@H]1O | 9.80 | 0.05 (≈ 0.0294 µg/mL) |
| CC(C)(C)OC(=O)N[C@@H](Cc1ccccc1)[C@@H](O)C[C@@H](Cc1c(F)c(F)c(F)c(F)c1F)C(=O)N[C@H]1c2ccccc2C[C@H]1O | 9.22 | – |
| CC(C)(C)OC(=O)N[C@@H](Cc1ccccc1)[C@@H](O)C[C@@H](CCc1cnc2ccccc2n1)C(=O)N[C@H]1c2ccccc2C[C@H]1O | 9.77 | – |
| CC(C)(C)OC(=O)N[C@@H](Cc1ccccc1)[C@@H](O)C[C@@H](Cc1ccc(CCCN2CCOCC2)cc1)C(=O)N[C@H]1c2ccccc2C[C@H]1O | 9.37 | 0.2 (≈ 0.134 µg/mL) |
| CC(C)C[C@H](NC(=O)[C@H](Cc1ccc(-c2ccccc2)cc1)C[C@H](O)[C@H](Cc1ccccc1)NC(=O)OC(C)(C)C)C(=O)N[C@@H](Cc1ccccc1)C(N)=O | 9.37 | – |
| CC(C)C[C@H](NC(=O)[C@H](C/C=C/c1ccccc1)C[C@H](O)[C@H](Cc1ccccc1)NC(=O)OC(C)(C)C)C(=O)N[C@@H](Cc1ccccc1)C(N)=O | 9.64 | 6 (≈ 4.19 µg/mL) |
| CC(C)(C)OC(=O)N[C@@H](Cc1ccccc1)[C@@H](O)C[C@@H](Cc1ccc(O)cc1)C(=O)N[C@H]1c2ccccc2C[C@H]1O | – | 0.05 (≈ 0.028 µg/mL) |
| CN(C)Cc1ccc(C[C@H](C[C@H](O)[C@H](Cc2ccccc2)NC(=O)OC(C)(C)C)C(=O)N[C@H]2c3ccccc3C[C@H]2O)cc1 | 8.85 | – |
| CSc1ccc(C[C@H](C[C@H](O)[C@H](Cc2ccccc2)NC(=O)OC(C)(C)C)C(=O)N[C@H]2c3ccccc3C[C@H]2O)cc1 | 9.66 | – |

| Compound | pIC50 [1] | MIC [2] [µM] |
| --- | --- | --- |
| COCCOCOCCCc1ccc(C[C@H](C[C@H](O)[C@H](Cc2ccccc2)NC(=O)OC(C)(C)C)C(=O)N[C@H]2c3ccccc3C[C@H]2O)cc1 | 10.15 | 0.05 (≈ 0.0345 µg/mL) |
| CC(C)(C)OC(=O)N[C@@H](Cc1ccccc1)[C@@H](O)C[C@@H](Cc1ccc(CCC[N+](C)(C)C)cc1)C(=O)N[C@H]1c2ccccc2C[C@H]1O | 9.04 | 0.1 |
| CC(C)(C)OC(=O)N[C@@H](Cc1ccccc1)[C@@H](O)C[C@@H](Cc1ccc(CO)cc1)C(=O)N[C@H]1c2ccccc2C[C@H]1O | 9.77 | – |
| C[C@H](C[C@H](O)[C@H](Cc1ccccc1)NC(=O)OC(C)(C)C)C(=O)N[C@H]1c2ccccc2C[C@H]1O | 7.20 | – |
| CC(C)(C)OC(=O)N[C@@H](Cc1ccccc1)[C@@H](O)C[C@@H](Cc1ccc(S(C)(=O)=O)cc1)C(=O)N[C@H]1c2ccccc2C[C@H]1O | 9.77 | – |
| C[S+]([O-])c1ccc(C[C@H](C[C@H](O)[C@H](Cc2ccccc2)NC(=O)OC(C)(C)C)C(=O)N[C@H]2c3ccccc3C[C@H]2O)cc1 (stereo partly specified) | 9.29 | – |
| CC[C@H](C[C@H](O)[C@H](Cc1ccccc1)NC(=O)OC(C)(C)C)C(=O)N[C@H]1c2ccccc2C[C@H]1O | 7.46 | – |
| CC(C)(C)OC(=O)N[C@@H](Cc1ccccc1)[C@@H](O)C[C@@H](Cc1ccc(N)cc1)C(=O)N[C@H]1c2ccccc2C[C@H]1O | 9.51 | 0.2 (≈ 0.112 µg/mL) |
| CC(C)(C)OC(=O)N[C@@H](Cc1ccccc1)[C@@H](O)C[C@@H](Cc1cccc(O)c1)C(=O)N[C@H]1c2ccccc2C[C@H]1O | 9.68 | – |
| CC(C)(C)OC(=O)N[C@@H](Cc1ccccc1)[C@@H](O)C[C@@H](Cc1ccc(CCCN2CCSCC2)cc1)C(=O)N[C@H]1c2ccccc2C[C@H]1O | 9.00 | – |
| COCCN(CCCc1ccc(C[C@H](C[C@H](O)[C@H](Cc2ccccc2)NC(=O)OC(C)(C)C)C(=O)N[C@H]2c3ccccc3C[C@H]2O)cc1)CCOC | 9.23 | 0.2 (≈ 0.144 µg/mL) |
| CC(C)(C)OC(=O)N[C@@H](Cc1ccccc1)[C@@H](O)C[C@@H](Cc1ccc(C(C)(C)C)cc1)C(=O)N[C@H]1c2ccccc2C[C@H]1O | 9.57 | 0.2 (≈ 0.12 µg/mL) |
| CC(C)(C)OC(=O)N[C@@H](Cc1ccccc1)[C@@H](O)C[C@@H](Cc1ccc(I)cc1)C(=O)N[C@H]1c2ccccc2C[C@H]1O | 9.14 | – |
| CC(C)(C)OC(=O)N[C@@H](Cc1ccccc1)[C@@H](O)C[C@@H](Cc1ccc(CN2CCOCC2)cc1)C(=O)N[C@H]1c2ccccc2C[C@H]1O | 8.94 | 0.1 (≈ 0.0644 µg/mL) |
| CC(C)(C)OC(=O)N[C@@H](Cc1ccccc1)[C@@H](O)C[C@@H](C/C=C/c1ccccc1)C(=O)N[C@H]1c2ccccc2C[C@H]1O | 9.64 | 0.4 (≈ 0.228 µg/mL) |
| CC(C)(C)OC(=O)N[C@@H](Cc1ccccc1)[C@@H](O)C[C@@H](Cc1ccccc1)C(=O)N[C@H]1c2ccccc2C[C@H]1O | 9.64 | 0.4 (≈ 0.218 µg/mL) |
| CCCCCCCCCCCCCCC[C@H](C[C@H](O)[C@H](Cc1ccccc1)NC(=O)OC(C)(C)C)C(=O)N[C@H]1c2ccccc2C[C@H]1O | < 5.52 | – |
| CC(C)(C)OC(=O)N[C@@H](Cc1ccccc1)[C@@H](O)C[C@@H](Cc1ccc([N+](=O)[O-])cc1)C(=O)N[C@H]1c2ccccc2C[C@H]1O | 9.57 | – |
| CC(C)C[C@H](NC(=O)[C@H](Cc1ccccc1)C[C@H](O)[C@H](Cc1ccccc1)NC(=O)OC(C)(C)C)C(=O)N[C@@H](Cc1ccccc1)C(N)=O | 9.38 | 3 (≈ 2.02 µg/mL) |
| COC(CCc1ccc(C[C@H](C[C@H](O)[C@H](Cc2ccccc2)NC(=O)OC(C)(C)C)C(=O)N[C@H]2c3ccccc3C[C@H]2O)cc1)OC | 10.10 | – |
